Measured values reported in ChEMBL document CHEMBL1122014, “1,2,5-thiadiazole 1-oxide and 1,1-dioxide derivatives. A new class of potent histamine H2-receptor antagonists” (J Med Chem, 1982).

What was measured:
Cavia porcellus = species on record: Cavia porcellus; assay: Antagonism of the positive chronotropic action of histamine in the isolated guinea pig atrium; format: functional; details: Cardiac atrium
Summary of the method: (§1)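 Isolated guinea pig right atrium; antagonism of the positive chronotropic response to histamine. Apparent KB from the Furchgott method: KB = antagonist concentration/(dose ratio − 1), using a single antagonist concentration that gave parallel dose-response shifts without lowering the maximum. Values are means of three to five preparations per antagonist.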

Rattus norvegicus = species on record: Rattus norvegicus; assay: Inhibition of gastric acid secretion in the pylorus-ligated rat (after 2h); format: functional; details: Stomach
Summary of the method: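 Pylorus-ligated rat, by a modified Shay procedure. Compound given subcutaneously at no fewer than five dose levels (three in one case), with at least five rats per dose.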

[1] = Potency ratio in pylorus-ligated rat relative to cimetidine (after 2h); format: functional
Adrenergic receptor beta = Adrenergic receptor beta (Rattus norvegicus, UniProt P18090+P10608+P26255); assay: Antagonism of Beta adrenergic receptor in the isolated rat uterus; format: functional, tissue-based
Histamine H2 receptor = Histamine H2 receptor (Cavia porcellus, UniProt P47747); assay: Competitive antagonism of Histamine H2 receptor in the isolated guinea pig atrium; format: functional, tissue-based, Cardiac atrium; details: read-out: pA2 (converted); summary of the method: as §1
Histamine H1 receptor = Histamine H1 receptor (Cavia porcellus, UniProt P31389); assay: Antagonism of Histamine H1 receptor in the isolated guinea pig ileum; format: functional, tissue-based; details: read-out: pA2 (converted)
Summary of the method: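 Isolated guinea pig ileum; contractile responses to histamine (H1) or methacholine (muscarinic) were tested for blockade.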

Chain of Histamine H1 receptor (P31389 whole entry): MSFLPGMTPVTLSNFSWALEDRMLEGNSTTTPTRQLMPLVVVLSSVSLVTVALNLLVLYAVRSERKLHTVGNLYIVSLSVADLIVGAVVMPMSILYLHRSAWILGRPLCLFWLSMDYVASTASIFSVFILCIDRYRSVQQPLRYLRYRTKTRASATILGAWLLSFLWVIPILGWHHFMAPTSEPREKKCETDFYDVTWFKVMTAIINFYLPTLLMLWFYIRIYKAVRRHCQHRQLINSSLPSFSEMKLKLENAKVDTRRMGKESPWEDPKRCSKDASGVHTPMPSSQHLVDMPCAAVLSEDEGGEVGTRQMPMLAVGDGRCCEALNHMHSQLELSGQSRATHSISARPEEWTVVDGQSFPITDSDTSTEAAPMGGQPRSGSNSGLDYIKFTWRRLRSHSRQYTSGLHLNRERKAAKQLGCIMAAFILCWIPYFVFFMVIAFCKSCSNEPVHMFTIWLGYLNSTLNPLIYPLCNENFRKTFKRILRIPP
Chain of Histamine H2 receptor (P47747 whole entry): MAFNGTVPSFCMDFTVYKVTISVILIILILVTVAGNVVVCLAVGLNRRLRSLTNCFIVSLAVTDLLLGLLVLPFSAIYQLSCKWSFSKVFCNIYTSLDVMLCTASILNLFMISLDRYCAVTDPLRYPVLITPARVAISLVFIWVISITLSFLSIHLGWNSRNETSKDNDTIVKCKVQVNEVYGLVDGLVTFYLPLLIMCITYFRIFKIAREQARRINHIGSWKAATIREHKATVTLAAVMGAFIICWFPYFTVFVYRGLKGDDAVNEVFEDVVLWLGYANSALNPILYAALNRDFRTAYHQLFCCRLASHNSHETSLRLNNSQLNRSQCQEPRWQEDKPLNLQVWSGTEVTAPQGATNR

Which Kb (Cavia porcellus) does the source give for `CNC1=NS(=O)(=O)N=C1NCCSCc1ccc(CN(C)C)s1` here?
Its Kb is 0.14 µM.

What about the ED50 (Rattus norvegicus) of the same molecule?
The ED50 was 0.072 µmol/kg.

And the Ratio [1]?
The Ratio was 94.

Which results are given for `CN(C)Cc1cccc(OCCCNc2n[s+]([O-])nc2N)c1` (centres undefined)?
Kb (Cavia porcellus): 0.065 µM; ED50 (Rattus norvegicus): 0.066 µmol/kg; Ratio [1]: 142

Which pA2 (Adrenergic receptor beta) does the source give for `N=C(N)Nc1nc(CSCCNc2n[s+]([O-])nc2N)cs1` (centres undefined) here?
Its pA2 is 4.3.

What about the Kb (Histamine H2 receptor) of the same molecule?
The Kb was 0.0251 µM.

What about the Kb (Histamine H1 receptor) of the same molecule?
The Kb was 126 µM.

Which Kb (Cavia porcellus) does the source give for `CN/C(=N\CCSCc1nc[nH]c1C)NC#N` [CIMETIDINE] here?
Its Kb is 1.2 µM.

And the ED50 (Rattus norvegicus)?
Its ED50 is 9.4 µmol/kg.

Which results are given for `CNC1=NS(=O)(=O)N=C1NCCSCc1[nH]cnc1C`?
Kb (Cavia porcellus): 11.5 µM; ED50 (Rattus norvegicus): 131 µmol/kg; Ratio [1]: 0.07
